Reference: ChEMBL document CHEMBL4257453, “Identification of karanjin isolated from the Indian beech tree as a potent CYP1 enzyme inhibitor with cellular efficacy via screening of a natural product repository” (Medchemcomm, 2018)

Columns and labels:
CYP2C19 = CYP2C19 (Homo sapiens, UniProt P33261); test: Inhibition of recombinant human CYP2C19 expressed in baker's yeast-derived microsomes (Sacchrosomes) at 10 uM using 3-cyano-7-ethoxycoumarin substrate by EROD assay relative to control; format: ADME; details: probe 3-cyano-7-ethoxycoumarin
How it was run: (§1)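 Yeast microsomes carrying recombinant CYP (Sacchrosomes). […] Substrates per isoform are 7-ethoxyresorufin, 3-cyano-7-ethoxycoumarin, EOMCC or dibenzylfluorescein, read as endpoint fluorescence. Background from compound-only wells without enzyme is subtracted. Independent triplicate runs; α-naphthoflavone positive control.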

CYP3A4 = CYP3A4 (Homo sapiens, UniProt P08684); test: Inhibition of recombinant human CYP3A4 expressed in baker's yeast-derived microsomes (Sacchrosomes) at 10 uM using dibenzylfluorescein substrate by EROD assay relative to control; format: ADME; details: probe dibenzylfluorescein; how it was run: as §1
Cytochrome P450 2C19 = Cytochrome P450 2C19 (Homo sapiens, UniProt P33261); test: Inhibition of human recombinant CYP2C19 expressed in HEK293 cells using 3-cyano-7-ethoxycoumarin substrate substrate preincubated for 30 mins followed by substrate addition and measured after 60 mins by fluorescence assay relative to control; format: ADME, cell-based
How it was run: (§2)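 HEK293 cells adapted to suspension and transiently transfected with pcDNA3.1 plasmids carrying the individual CYP; 100×10^3 cells per well in triplicate. […] Fluorogenic substrate is then added at 5 μM and fluorescence read for 60 min.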

Cytochrome P450 2D6 = Cytochrome P450 2D6 (Homo sapiens, UniProt P10635); test: Inhibition of human recombinant CYP2D6 expressed in HEK293 cells using 7-ethoxy-methyloxy-3-cyanocoumarin substrate substrate preincubated for 30 mins followed by substrate addition and measured after 60 mins by fluorescence assay relative to control; format: ADME, cell-based; how it was run: as §2
Cytochrome P450 1A1 = molecular target: T1, Cytochrome P450 1A1 (Homo sapiens, UniProt P04798); test: Inhibition of human recombinant CYP1A1 expressed in HEK293 cells using 7-ethoxyresorufin substrate preincubated for 30 mins followed by substrate addition and measured after 60 mins by fluorescence assay relative to control; format: cell-based; how it was run: as §2
T1 sequence (P04798 whole entry): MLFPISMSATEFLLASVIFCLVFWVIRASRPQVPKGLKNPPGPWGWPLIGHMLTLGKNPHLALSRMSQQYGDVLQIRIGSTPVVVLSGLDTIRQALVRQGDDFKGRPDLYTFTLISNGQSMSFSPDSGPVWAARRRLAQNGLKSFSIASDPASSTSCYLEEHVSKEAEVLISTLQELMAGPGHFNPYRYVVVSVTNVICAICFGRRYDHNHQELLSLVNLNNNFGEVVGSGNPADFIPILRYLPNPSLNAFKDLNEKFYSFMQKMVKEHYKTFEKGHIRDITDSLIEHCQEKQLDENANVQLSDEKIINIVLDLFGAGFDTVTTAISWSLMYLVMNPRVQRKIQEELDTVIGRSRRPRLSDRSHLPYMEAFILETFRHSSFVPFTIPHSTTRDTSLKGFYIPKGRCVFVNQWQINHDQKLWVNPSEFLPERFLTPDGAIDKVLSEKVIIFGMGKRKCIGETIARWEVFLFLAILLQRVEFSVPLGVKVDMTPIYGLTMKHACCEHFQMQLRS

CYP2C9 = CYP2C9 (Homo sapiens, UniProt P11712); test: Inhibition of recombinant human CYP2C9 expressed in baker's yeast-derived microsomes (Sacchrosomes) at 10 uM using 3-cyano-7-ethoxycoumarin substrate by EROD assay relative to control; format: ADME; details: probe 3-cyano-7-ethoxycoumarin; how it was run: as §1
CYP1B1 = molecular target: T2, CYP1B1 (Homo sapiens, UniProt Q16678); test: Inhibition of recombinant human CYP1B1 expressed in baker's yeast-derived microsomes (Sacchrosomes) at 10 uM using 7-ethoxyresorufin substrate by EROD assay relative to control; format: ADME; details: probe 7-ethoxyresorufin; how it was run: as §1
T2 sequence (Q16678 whole entry): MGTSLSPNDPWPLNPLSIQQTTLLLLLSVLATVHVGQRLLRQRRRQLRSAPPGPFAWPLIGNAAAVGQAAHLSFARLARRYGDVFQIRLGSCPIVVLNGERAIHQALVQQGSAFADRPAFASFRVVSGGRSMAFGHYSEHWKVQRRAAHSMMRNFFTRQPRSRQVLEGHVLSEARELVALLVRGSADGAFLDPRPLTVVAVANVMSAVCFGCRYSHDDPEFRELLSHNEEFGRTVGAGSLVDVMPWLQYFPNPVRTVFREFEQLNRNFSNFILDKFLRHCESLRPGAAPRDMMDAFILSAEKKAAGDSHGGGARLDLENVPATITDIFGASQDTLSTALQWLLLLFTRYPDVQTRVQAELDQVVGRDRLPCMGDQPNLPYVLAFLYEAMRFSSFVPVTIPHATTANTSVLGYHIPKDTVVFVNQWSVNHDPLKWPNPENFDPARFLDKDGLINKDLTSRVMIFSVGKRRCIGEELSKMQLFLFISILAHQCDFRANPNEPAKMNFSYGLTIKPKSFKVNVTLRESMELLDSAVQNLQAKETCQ

CYP1A1 = molecular target: T3, CYP1A1 (Homo sapiens, UniProt P04798); test: Inhibition of recombinant human CYP1A1 expressed in baker's yeast-derived microsomes (Sacchrosomes) at 10 uM using 7-ethoxyresorufin substrate by EROD assay relative to control; details: probe 7-ethoxyresorufin
T3 sequence (P04798 whole entry): T1 sequence (P04798 whole entry)
How it was run: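 Yeast microsomes carrying recombinant CYP (Sacchrosomes). Substrates per isoform are 7-ethoxyresorufin, 3-cyano-7-ethoxycoumarin, EOMCC or dibenzylfluorescein, read as endpoint fluorescence. Background from compound-only wells without enzyme is subtracted. Independent triplicate runs; α-naphthoflavone positive control.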

Chain of CYP2C9 (P11712 whole entry): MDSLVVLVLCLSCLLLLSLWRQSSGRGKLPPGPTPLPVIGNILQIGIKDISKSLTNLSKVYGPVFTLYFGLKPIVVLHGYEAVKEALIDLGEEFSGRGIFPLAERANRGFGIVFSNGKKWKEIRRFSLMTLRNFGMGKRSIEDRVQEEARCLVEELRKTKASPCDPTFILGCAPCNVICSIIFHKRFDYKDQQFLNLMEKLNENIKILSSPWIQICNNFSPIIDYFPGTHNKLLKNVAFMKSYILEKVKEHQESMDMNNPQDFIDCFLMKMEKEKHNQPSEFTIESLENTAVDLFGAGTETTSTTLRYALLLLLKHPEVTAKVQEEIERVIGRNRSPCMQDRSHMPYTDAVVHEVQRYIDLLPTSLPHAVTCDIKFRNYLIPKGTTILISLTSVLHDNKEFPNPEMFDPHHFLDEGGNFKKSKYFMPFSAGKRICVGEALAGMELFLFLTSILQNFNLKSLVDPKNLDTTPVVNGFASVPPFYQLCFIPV
Chain of CYP3A4 (P08684 whole entry): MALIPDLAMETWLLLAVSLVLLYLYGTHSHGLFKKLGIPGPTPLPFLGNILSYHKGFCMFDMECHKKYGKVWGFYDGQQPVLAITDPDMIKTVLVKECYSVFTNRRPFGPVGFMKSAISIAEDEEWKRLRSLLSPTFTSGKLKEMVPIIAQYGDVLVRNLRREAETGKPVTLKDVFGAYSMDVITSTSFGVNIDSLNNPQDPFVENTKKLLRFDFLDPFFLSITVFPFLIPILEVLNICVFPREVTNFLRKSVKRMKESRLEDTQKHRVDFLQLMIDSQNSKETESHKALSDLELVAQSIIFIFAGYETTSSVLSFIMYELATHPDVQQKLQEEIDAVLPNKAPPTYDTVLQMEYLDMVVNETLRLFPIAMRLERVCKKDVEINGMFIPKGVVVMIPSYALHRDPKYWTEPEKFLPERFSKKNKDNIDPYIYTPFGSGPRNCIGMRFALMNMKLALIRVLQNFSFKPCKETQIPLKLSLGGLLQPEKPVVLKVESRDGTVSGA
Chain of Cytochrome P450 2C19 (P33261 whole entry): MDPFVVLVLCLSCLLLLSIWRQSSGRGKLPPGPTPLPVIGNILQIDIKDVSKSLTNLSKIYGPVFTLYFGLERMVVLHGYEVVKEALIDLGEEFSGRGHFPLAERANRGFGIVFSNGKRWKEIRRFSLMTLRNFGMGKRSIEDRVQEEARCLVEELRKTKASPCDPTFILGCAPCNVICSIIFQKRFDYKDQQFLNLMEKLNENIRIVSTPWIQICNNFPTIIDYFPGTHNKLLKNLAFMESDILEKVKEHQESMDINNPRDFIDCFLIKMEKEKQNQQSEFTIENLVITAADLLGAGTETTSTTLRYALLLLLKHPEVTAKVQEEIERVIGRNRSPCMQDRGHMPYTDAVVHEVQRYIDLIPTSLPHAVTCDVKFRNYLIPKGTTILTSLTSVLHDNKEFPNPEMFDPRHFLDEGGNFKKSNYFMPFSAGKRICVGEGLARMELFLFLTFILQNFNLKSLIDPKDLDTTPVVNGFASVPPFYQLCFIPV
Chain of CYP2C19 (P33261 whole entry, canonical isoform): as the sequence (P33261 whole entry) above
Chain of Cytochrome P450 2D6 (P10635 whole entry): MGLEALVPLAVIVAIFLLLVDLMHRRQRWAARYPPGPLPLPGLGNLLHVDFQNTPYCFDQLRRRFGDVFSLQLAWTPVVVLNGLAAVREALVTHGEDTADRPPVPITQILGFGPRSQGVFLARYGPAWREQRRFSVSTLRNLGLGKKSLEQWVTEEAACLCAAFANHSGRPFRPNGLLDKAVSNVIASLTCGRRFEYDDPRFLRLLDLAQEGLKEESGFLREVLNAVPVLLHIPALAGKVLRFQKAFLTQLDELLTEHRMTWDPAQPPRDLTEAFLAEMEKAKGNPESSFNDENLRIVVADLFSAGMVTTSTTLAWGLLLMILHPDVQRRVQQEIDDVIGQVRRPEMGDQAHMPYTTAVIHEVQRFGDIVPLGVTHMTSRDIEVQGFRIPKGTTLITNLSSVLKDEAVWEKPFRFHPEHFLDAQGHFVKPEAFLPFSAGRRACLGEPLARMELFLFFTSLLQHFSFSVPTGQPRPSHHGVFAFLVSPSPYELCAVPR

Compound: COc1c2ccoc2cc2oc(=O)ccc12 [BERGAPTEN]
- inhibition at 10 µM (CYP2C19): 5%
- inhibition at 10 µM (CYP3A4): 3%
- IC50 (Cytochrome P450 2C19): > 10000 nM
- IC50 (Cytochrome P450 2D6): > 10000 nM
- IC50 (Cytochrome P450 1A1): 80 nM
- Ki (Cytochrome P450 1A1): 60 nM
- inhibition at 10 µM (CYP2C9): 4%
- inhibition at 10 µM (CYP1B1): 20%
- inhibition at 10 µM (CYP1A1): 68%

Compound: COc1c2ccoc2c(OC)c2oc(=O)ccc12 [ISOPIMPINELLIN]
- inhibition at 10 µM (CYP2C19): 0%
- inhibition at 10 µM (CYP3A4): 0%
- IC50 (Cytochrome P450 2C19): > 10000 nM
- IC50 (Cytochrome P450 2D6): > 10000 nM
- IC50 (Cytochrome P450 1A1): 20 nM
- Ki (Cytochrome P450 1A1): 12 nM
- inhibition at 10 µM (CYP2C9): 0%
- inhibition at 10 µM (CYP1B1): 55%
- inhibition at 10 µM (CYP1A1): 71%
